Experimental findings from ChEMBL document CHEMBL2073862, “Localization of organic anion transporting polypeptides in the rat and human ciliary body epithelium” (Exp Eye Res, 2005) are described below.

The target in series [1] is T1, Solute carrier organic anion transporter family member 1C1 (Homo sapiens, UniProt Q9NYB5).
T1 sequence (Q9NYB5 whole entry): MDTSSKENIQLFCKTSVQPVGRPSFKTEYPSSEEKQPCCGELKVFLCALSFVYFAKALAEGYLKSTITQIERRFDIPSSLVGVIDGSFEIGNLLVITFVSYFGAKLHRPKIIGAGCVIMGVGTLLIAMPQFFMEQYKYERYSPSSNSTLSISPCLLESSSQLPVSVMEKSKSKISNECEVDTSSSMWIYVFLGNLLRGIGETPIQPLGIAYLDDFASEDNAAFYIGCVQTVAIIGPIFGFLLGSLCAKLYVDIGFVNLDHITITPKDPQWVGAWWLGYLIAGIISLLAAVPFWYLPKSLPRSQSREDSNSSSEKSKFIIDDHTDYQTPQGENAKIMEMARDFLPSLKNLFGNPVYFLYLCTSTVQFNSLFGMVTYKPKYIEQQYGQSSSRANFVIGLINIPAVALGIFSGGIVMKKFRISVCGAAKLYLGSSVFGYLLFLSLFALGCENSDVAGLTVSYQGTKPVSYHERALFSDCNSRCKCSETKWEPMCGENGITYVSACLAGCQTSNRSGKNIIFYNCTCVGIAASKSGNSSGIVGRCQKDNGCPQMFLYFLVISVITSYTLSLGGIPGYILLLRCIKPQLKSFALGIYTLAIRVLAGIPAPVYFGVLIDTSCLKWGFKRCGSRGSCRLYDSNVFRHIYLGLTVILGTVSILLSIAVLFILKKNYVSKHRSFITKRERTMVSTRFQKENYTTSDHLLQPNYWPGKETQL
Briefly: (§1) TP_TRANSPORTER: uptake in Xenopus laevis oocytes. The series is classed as functional, cell-based. The settings on record: oocyte. Put shortly:
(§2)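 Oocytes were injected with 5 ng of cRNA for human OATP1A2, 1C1, 2B1, 3A1 or 4A1, or with water, then cultured 3 days. Radioactivity was counted by scintillation, water-injected uptake was subtracted, and Km came from nonlinear regression of 12–15 oocytes.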

Series [2] concerns the target T2, Solute carrier organic anion transporter family member 3A1 (Homo sapiens, UniProt Q9UIG8).
T2 sequence (Q9UIG8 whole entry): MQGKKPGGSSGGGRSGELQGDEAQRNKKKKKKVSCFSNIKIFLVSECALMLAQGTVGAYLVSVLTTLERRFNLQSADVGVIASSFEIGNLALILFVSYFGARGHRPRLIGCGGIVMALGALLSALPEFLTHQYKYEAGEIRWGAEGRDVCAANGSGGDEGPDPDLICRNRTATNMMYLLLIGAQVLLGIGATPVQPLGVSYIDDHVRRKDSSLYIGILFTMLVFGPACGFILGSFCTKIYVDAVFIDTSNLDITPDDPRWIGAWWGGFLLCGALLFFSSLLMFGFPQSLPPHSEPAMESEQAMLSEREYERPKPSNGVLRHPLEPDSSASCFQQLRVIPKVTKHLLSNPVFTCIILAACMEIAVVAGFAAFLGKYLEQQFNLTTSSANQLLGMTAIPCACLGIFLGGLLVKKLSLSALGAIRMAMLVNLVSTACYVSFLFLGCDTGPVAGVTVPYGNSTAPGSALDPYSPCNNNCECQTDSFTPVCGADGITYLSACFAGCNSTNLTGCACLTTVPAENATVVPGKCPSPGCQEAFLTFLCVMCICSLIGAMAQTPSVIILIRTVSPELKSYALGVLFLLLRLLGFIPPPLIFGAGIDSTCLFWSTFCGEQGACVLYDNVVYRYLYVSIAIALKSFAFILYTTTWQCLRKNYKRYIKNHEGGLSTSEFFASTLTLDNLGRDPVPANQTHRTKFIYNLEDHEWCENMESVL
Described as §1. The settings on record: oocyte. The series is classed as functional, cell-based. The procedure, abridged: as §2

Series [3] has as its target T3, Solute carrier organic anion transporter family member 4A1 (Homo sapiens, UniProt Q96BD0).
T3 sequence (Q96BD0 whole entry): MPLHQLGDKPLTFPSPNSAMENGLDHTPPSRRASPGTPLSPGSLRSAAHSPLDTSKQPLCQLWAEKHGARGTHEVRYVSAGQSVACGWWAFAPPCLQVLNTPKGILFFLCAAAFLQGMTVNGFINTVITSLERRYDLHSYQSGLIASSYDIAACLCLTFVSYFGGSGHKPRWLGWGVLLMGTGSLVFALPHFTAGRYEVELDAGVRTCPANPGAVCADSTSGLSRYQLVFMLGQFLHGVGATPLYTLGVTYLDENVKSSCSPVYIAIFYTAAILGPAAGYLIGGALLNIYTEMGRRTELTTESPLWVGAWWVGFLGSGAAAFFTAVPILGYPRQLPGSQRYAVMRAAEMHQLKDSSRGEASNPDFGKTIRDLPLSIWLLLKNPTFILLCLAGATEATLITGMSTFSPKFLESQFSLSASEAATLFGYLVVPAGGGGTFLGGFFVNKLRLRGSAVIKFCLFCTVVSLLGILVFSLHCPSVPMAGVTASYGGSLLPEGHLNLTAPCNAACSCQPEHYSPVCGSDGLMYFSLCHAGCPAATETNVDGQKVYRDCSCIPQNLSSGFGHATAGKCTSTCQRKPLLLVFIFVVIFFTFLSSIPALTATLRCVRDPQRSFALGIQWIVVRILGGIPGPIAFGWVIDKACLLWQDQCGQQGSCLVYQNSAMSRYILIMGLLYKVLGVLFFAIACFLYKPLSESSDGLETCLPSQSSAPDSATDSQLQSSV
Described as §1. The series is classed as functional, cell-based. The note with it: oocyte. The procedure, abridged: as §2

The target in series [4] is T4, Solute carrier organic anion transporter family member 2B1 (Homo sapiens, UniProt O94956).
T4 sequence (O94956 whole entry): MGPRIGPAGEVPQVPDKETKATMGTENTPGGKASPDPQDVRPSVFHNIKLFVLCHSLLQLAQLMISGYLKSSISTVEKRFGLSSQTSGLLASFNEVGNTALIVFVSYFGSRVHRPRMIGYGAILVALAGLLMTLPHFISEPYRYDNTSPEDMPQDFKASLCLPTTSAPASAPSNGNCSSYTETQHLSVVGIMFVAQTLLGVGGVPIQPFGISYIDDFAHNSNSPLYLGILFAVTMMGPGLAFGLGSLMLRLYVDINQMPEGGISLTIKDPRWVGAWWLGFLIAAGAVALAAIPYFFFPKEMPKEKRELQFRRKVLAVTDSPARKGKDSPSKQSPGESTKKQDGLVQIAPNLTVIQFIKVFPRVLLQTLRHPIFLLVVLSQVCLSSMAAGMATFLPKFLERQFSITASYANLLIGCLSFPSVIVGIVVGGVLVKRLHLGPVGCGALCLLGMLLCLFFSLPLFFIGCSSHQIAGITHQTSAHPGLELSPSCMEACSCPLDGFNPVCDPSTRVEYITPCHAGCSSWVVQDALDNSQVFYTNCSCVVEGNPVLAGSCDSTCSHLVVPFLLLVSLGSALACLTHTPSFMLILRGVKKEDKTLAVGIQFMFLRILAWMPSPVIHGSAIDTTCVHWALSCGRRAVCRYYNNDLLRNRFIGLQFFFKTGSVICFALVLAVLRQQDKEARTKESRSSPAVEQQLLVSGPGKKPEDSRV
The description is as §1. The series is classed as functional, cell-based. The settings on record: oocyte. The procedure, abridged:
as §2

In series [5] the target is T5, Solute carrier organic anion transporter family member 1A2 (Homo sapiens, UniProt P46721).
T5 sequence (P46721 whole entry): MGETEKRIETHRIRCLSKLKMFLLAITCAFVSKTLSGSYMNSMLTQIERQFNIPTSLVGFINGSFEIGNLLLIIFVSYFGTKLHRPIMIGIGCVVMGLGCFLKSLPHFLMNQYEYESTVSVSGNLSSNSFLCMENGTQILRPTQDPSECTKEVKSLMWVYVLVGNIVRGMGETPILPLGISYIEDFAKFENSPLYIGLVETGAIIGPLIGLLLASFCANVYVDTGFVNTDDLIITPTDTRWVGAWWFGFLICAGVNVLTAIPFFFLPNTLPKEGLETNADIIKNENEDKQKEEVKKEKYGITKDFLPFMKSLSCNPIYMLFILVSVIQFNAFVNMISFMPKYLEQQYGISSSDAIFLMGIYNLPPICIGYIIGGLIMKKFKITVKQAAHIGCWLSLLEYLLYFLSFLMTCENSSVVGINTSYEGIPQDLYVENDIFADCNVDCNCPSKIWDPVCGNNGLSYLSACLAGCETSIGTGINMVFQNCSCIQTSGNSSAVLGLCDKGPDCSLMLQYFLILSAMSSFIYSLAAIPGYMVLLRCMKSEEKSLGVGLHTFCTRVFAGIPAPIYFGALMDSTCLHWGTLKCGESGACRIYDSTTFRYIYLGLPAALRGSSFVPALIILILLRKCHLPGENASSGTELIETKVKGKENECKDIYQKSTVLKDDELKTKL
The description is as §1. The series is classed as functional, cell-based, Oocyte. The procedure, abridged:
as §2

Substrate in series [6]: CCCCCCCC(=O)CC[C@@H]1[C@@H](C/C=C\CCCC(=O)O)[C@@H](O)C[C@H]1O
Described as §1. The series is classed as functional, cell-based, Oocyte. Put shortly: as §2

On to `CCCCCCCC(=O)CC[C@@H]1[C@@H](C/C=C\CCCC(=O)OC(C)C)[C@@H](O)C[C@H]1O` [UNOPROSTONE ISOPROPYL], for which the Activity result in series [1], in series [2], in series [3], in series [4] and in series [5] (oocyte) was “is not a substrate [(-)]” each time.
For `CCCCCCCC(=O)CC[C@@H]1[C@@H](C/C=C\CCCC(=O)O)[C@@H](O)C[C@H]1O` [UNOPROSTONE], the Activity entry in series [1] and in series [2] was “is not a substrate [(-)]” in each case. The Km in series [5] (Xenopus laevis oocytes) worked out at 93 µM.

B1: Solute carrier organic anion transporter family member 4A1 (Homo sapiens) (protein)
chain: MPLHQLGDKPLTFPSPNSAMENGLDHTPPSRRASPGTPLSPGSLRSAAHSPLDTSKQPLCQLWAEKHGARGTHEVRYVSAGQSVACGWWAFAPPCLQVLNTPKGILFFLCAAAFLQGMTVNGFINTVITSLERRYDLHSYQSGLIASSYDIAACLCLTFVSYFGGSGHKPRWLGWGVLLMGTGSLVFALPHFTAGRYEVELDAGVRTCPANPGAVCADSTSGLSRYQLVFMLGQFLHGVGATPLYTLGVTYLDENVKSSCSPVYIAIFYTAAILGPAAGYLIGGALLNIYTEMGRRTELTTESPLWVGAWWVGFLGSGAAAFFTAVPILGYPRQLPGSQRYAVMRAAEMHQLKDSSRGEASNPDFGKTIRDLPLSIWLLLKNPTFILLCLAGATEATLITGMSTFSPKFLESQFSLSASEAATLFGYLVVPAGGGGTFLGGFFVNKLRLRGSAVIKFCLFCTVVSLLGILVFSLHCPSVPMAGVTASYGGSLLPEGHLNLTAPCNAACSCQPEHYSPVCGSDGLMYFSLCHAGCPAATETNVDGQKVYRDCSCIPQNLSSGFGHATAGKCTSTCQRKPLLLVFIFVVIFFTFLSSIPALTATLRCVRDPQRSFALGIQWIVVRILGGIPGPIAFGWVIDKACLLWQDQCGQQGSCLVYQNSAMSRYILIMGLLYKVLGVLFFAIACFLYKPLSESSDGLETCLPSQSSAPDSATDSQLQSSV
On to B1, for which, in series [6], the Km is 132 µM.

B2: Solute carrier organic anion transporter family member 2B1 (Homo sapiens) (protein)
chain: MGPRIGPAGEVPQVPDKETKATMGTENTPGGKASPDPQDVRPSVFHNIKLFVLCHSLLQLAQLMISGYLKSSISTVEKRFGLSSQTSGLLASFNEVGNTALIVFVSYFGSRVHRPRMIGYGAILVALAGLLMTLPHFISEPYRYDNTSPEDMPQDFKASLCLPTTSAPASAPSNGNCSSYTETQHLSVVGIMFVAQTLLGVGGVPIQPFGISYIDDFAHNSNSPLYLGILFAVTMMGPGLAFGLGSLMLRLYVDINQMPEGGISLTIKDPRWVGAWWLGFLIAAGAVALAAIPYFFFPKEMPKEKRELQFRRKVLAVTDSPARKGKDSPSKQSPGESTKKQDGLVQIAPNLTVIQFIKVFPRVLLQTLRHPIFLLVVLSQVCLSSMAAGMATFLPKFLERQFSITASYANLLIGCLSFPSVIVGIVVGGVLVKRLHLGPVGCGALCLLGMLLCLFFSLPLFFIGCSSHQIAGITHQTSAHPGLELSPSCMEACSCPLDGFNPVCDPSTRVEYITPCHAGCSSWVVQDALDNSQVFYTNCSCVVEGNPVLAGSCDSTCSHLVVPFLLLVSLGSALACLTHTPSFMLILRGVKKEDKTLAVGIQFMFLRILAWMPSPVIHGSAIDTTCVHWALSCGRRAVCRYYNNDLLRNRFIGLQFFFKTGSVICFALVLAVLRQQDKEARTKESRSSPAVEQQLLVSGPGKKPEDSRV
For the molecule B2, in series [6], the Km worked out at 91 µM.

As a reminder, the Km is the substrate concentration at which the rate is half of its maximum.
